Reference: ChEMBL document CHEMBL1149466, “Synthesis and pharmacochemical study of novel polyfunctional molecules combining anti-inflammatory, antioxidant, and hypocholesterolemic properties” (Bioorg Med Chem Lett, 2006)
Activity calls are given as the source filed them. The calls are words filed in the database; no cut-off is given here.

What was measured:
Rattus norvegicus [1] = assay: Increase in paw weight in Fischer rats at 300 umol/kg, ip; format: functional
In short: (§1)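 Carrageenan paw edema in rats; compounds given ip at 300 µmol/kg. Read-out % paw weight increase versus controls, converted to % edema inhibition; mean of 4-9 rats from two independent experiments, Student's t test.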

[2] = tested on: Radical scavenging activity; assay: Inhibition of lipid peroxidation of rat hepatic microsomal membrane lipids; format: functional, Liver
[3] = tested on: Radical scavenging activity; assay: DPPH radical scavenging activity at 0.2 mM; format: functional
In short: (§2)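 Radical scavenging measured as % interaction with stable free radical DPPH (0.2 mM) after 30 min incubation, compounds at 0.2, 0.1 and 0.05 mM.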

[4] = tested on: Radical scavenging activity; assay: DPPH radical scavenging activity at 0.1 mM; format: functional; in short: as §2
[5] = tested on: Radical scavenging activity; assay: DPPH radical scavenging activity at 0.05 mM; format: functional; in short: as §2
Rattus norvegicus [6] = assay: Anti-inflammatory activity against paw edema induced by carrageenan in fischer rat at 300 umol/kg, ip; format: functional; in short: as §1
Rattus norvegicus [7] = assay: Decrease in triglyceride level in rat at 56 umol/kg, ip; parameters: scale not given: the % may be the effect or the level left; settings: route intraperitoneal
Rattus norvegicus [8] = assay: Decrease in LDL cholesterol level in rat at 56 umol/kg, ip; parameters: scale not given: the % may be the effect or the level left; settings: route intraperitoneal
Rattus norvegicus [9] = assay: Decrease in total cholesterol level in rat at 56 umol/kg, ip; parameters: scale not given: the % may be the effect or the level left; settings: route intraperitoneal
[10] = tested on: Radical scavenging activity; assay: Inhibition of lipid peroxidation of rat hepatic microsomal membrane lipids at 1 mM; settings: Liver
Rattus norvegicus [11] = assay: Inhibition of arthritis in rat at 300-600 umol/kg, id; format: functional
In short: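 Arthritis induced in rats by id injection of complete Freund's adjuvant; compounds dosed 300-600 µmol/kg for 14 days, arthritic score assessed day 15 post adjuvant, % inhibition versus controls; mean of 4-6 rats, Student's t test.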

[12] = molecular target: T1, Seed linoleate 13S-lipoxygenase-1 (Glycine max, UniProt P08170); assay: Inhibition of soybean lipoxygenase; format: functional
T1 sequence (P08170 whole entry): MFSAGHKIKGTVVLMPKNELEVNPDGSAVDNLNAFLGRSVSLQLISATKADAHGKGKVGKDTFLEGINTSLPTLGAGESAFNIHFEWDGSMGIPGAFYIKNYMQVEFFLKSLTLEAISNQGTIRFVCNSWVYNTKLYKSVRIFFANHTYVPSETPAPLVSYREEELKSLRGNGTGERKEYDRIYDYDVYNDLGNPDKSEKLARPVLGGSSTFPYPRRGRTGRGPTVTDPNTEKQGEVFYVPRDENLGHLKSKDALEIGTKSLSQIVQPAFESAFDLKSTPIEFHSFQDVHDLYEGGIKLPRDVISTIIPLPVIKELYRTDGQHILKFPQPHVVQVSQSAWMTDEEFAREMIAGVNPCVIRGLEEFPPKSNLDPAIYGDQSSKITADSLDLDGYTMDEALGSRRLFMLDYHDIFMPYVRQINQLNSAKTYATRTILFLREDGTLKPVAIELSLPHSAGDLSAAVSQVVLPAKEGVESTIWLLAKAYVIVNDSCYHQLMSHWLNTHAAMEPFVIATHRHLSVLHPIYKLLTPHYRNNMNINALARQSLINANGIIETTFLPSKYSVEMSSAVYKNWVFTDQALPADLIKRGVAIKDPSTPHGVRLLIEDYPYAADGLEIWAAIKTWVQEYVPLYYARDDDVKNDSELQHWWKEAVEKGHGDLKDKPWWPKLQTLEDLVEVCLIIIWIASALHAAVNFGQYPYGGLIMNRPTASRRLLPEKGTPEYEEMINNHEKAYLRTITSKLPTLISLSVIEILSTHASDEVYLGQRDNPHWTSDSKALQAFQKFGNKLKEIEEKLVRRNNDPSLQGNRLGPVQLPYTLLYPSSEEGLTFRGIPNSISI
In short: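 Soybean lipoxygenase, 220 U/ml, with sodium linoleate (100 μM) substrate, pH 9, 28 °C, 5 min; IC50 determined.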

Rattus norvegicus [13] = assay: Gastrointestinal toxicity in rat at 1350 umol/kg, sc; format: organism-based; settings: in vivo
In short: (§3)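 Female rats dosed sc once daily for four days. Mortality, perforating GI ulcer incidence, melena defecation and body weight loss recorded 24 h after last dose.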

Rattus norvegicus [14] = assay: Gastrointestinal toxicity in rat at 84 umol/kg, sc; format: organism-based; settings: in vivo; in short: as §3
Rattus norvegicus [15] = assay: Decrease in triglyceride level in rat at 200 umol/kg, ip; parameters: scale not given: the % may be the effect or the level left; settings: route intraperitoneal
Rattus norvegicus [16] = assay: Decrease in LDL cholesterol level in rat at 200 umol/kg, ip; parameters: scale not given: the % may be the effect or the level left; settings: route intraperitoneal
Rattus norvegicus [17] = assay: Decrease in total cholesterol level in rat at 200 umol/kg, ip; parameters: scale not given: the % may be the effect or the level left; settings: route intraperitoneal

Row | Compound | Activity (Rattus norvegicus [1]) [%] | IC50 [2] [µM] | Activity [3] | Activity [4] | Activity [5] | inhibition in vivo at 300 µmol/kg (Rattus norvegicus [6]) [%] | Activity (Rattus norvegicus [7]) [%] | Activity (Rattus norvegicus [8]) [%] | Activity (Rattus norvegicus [9]) [%] | inhibition [10] [%] | Inhibition (Rattus norvegicus [11]) [%] | IC50 [12] [µM] | Activity (Rattus norvegicus [13]) | Activity (Rattus norvegicus [14]) | Activity (Rattus norvegicus [15]) [%] | Activity (Rattus norvegicus [16]) [%] | Activity (Rattus norvegicus [17]) [%]
1 | CCOC(=O)C(CS)NC(=O)C1CCCCN1C(=O)C(C)c1ccc2cc(OC)ccc2c1 (stereo unspecified) | 34.9 | 122 | 76.7% | 46% | 23.5% | 50.7 | 21.3 | 52 | 40 | – | – | – | – | – | – | – | –
2 | NCCS | – | – | – | – | – | – | – | – | – | 37 | – | – | – | – | – | – | –
3 | CCOC(=O)C(CS)NC(=O)C1CCCN1C(=O)C(C)c1ccc2cc(OC)ccc2c1 (stereo unspecified) | 44.6 | 320 | 86.3% | 61.9% | 32.1% | 23.7 | 68.7 | 55 | 58 | – | 100 | 48 | Non-toxic | – | – | – | –
4 | COc1ccc2cc([C@H](C)C(=O)O)ccc2c1 [NAPROXEN] | 28.7 | – | – | – | – | 51 | – | – | – | – | – | – | Toxic | – | – | – | –
5 | CCOC(=O)[C@@H](N)CS | – | – | – | – | – | – | – | – | – | 49 | – | – | – | – | – | – | –
6 | COc1ccc2cc(C(C)C(=O)N3CC(O)CC3C(=O)NCCS)ccc2c1 (stereo unspecified) | 44.4 | – | 56.2% | 36.5% | 21.3% | 24.1 | – | – | – | – | – | – | – | – | – | – | –
7 | COc1ccc2cc(C(C)C(=O)N3CCCC3C(=O)NCCS)ccc2c1 (stereo unspecified) | 42.9 | – | 78.9% | 56.3% | 28.8% | 26.7 | – | – | – | – | 51.6 | 35 | Non-toxic | – | – | – | –
8 | CCOC(=O)C(CS)NC(=O)C1CCCN1C(=O)Cc1c(C)n(C(=O)c2ccc(Cl)cc2)c2ccc(OC)cc12 (stereo unspecified) | 50.1 | 390 | 69.7% | 44.2% | 31.1% | 14.3 | – | – | – | – | 77.4 | 200 | – | Non-toxic | 55.7 | 48.4 | 78
9 | COc1ccc2c(c1)c(CC(=O)N1CCCC1C(=O)NCCS)c(C)n2C(=O)c1ccc(Cl)cc1 (stereo unspecified) | 48.5 | – | inactive | inactive | inactive | 17 | – | – | – | – | 50.8 | – | – | Non-toxic | – | – | –
10 | COc1ccc2c(c1)c(CC(=O)O)c(C)n2C(=O)c1ccc(Cl)cc1 [INDOMETHACIN] | 27 | – | – | – | – | 53.9 | – | – | – | – | – | – | – | Toxic | – | – | –
